Among the data in ChEMBL document CHEMBL1938354 (Eur J Med Chem, 2012) are Ratio IC50 and IC50 values, retold here.

Aldo-keto reductase family 1 member B10, sequence (O60218 whole entry): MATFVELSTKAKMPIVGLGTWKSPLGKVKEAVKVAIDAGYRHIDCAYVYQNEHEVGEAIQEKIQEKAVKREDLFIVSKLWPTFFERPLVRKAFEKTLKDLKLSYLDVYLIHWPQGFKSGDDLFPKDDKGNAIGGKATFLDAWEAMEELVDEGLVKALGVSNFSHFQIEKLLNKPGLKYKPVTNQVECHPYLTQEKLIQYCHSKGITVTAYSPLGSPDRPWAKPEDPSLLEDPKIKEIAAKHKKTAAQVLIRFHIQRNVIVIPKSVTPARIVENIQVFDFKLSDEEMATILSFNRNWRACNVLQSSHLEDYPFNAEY

The species named for the first assay is Homo sapiens. Put plainly: Selectivity ratio of IC50 for human recombinant N-terminus His6-tagged AKR1B1 to IC50 for human recombinant N-terminus His6-tagged AKR1B10. In outline: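 IC50 values for purified recombinant AKR1B1 and AKR1B10 were each determined at 25 °C in 0.1 M potassium phosphate, pH 7.4, with 0.1 mM NADPH and 0.2 mM pyridine-3-aldehyde, by NADPH absorbance at 340 nm. Each IC50 is the mean of at least three determinations. The ratio is AKR1B1 IC50 over AKR1B10 IC50.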
As for `O=C(/C=C/c1ccc(O)cc1)OCCc1ccccc1`, the Ratio IC50 came to 31.
In the case of `O=C(/C=C/c1ccccc1)OCCc1ccccc1` [PHENETHYL CINNAMATE], the Ratio IC50 was 1.
Same read-out and setting: the figure for `COc1cc(O)ccc1/C=C/C(=O)OCCc1cccc(O)c1` is 562.
Same read-out and setting: the figure for `COc1cc(O)ccc1/C=C/C(=O)OCCc1ccccc1` is 554; for `COc1cc(O)ccc1/C=C/C(=O)OCCCc1ccccc1O` it is 766.

For a further assay, the target named is Aldo-keto reductase family 1 member B1 (Homo sapiens, UniProt P15121). Put plainly: Inhibition of human recombinant N-terminus His6-tagged AKR1B1 expressed in Escherichia coli BL21 DE3 assessed as pyridine-3-aldehyde reduction by spectrometric analysis.
Usually IC50 stands for the midpoint of a concentration-inhibition curve. In the case of `O=C(O)/C=C/c1ccc(O)cc1` [COUMARIC ACID], the IC50 amounted to 76 µM.
Regarding `CC(C)=CCc1cc(/C=C/C(=O)O)ccc1O` [DRUPANIN], the IC50 was 38 µM.
With `O=C(/C=C/c1ccc(O)cc1)OCCc1ccccc1`, the IC50 stood at 2.2 µM.
Same read-out and setting: the result for `O=C(/C=C/c1ccccc1)OCCc1ccccc1` [PHENETHYL CINNAMATE] reads 23 µM; that for `CC(C)=CCc1cc(/C=C/C(=O)O)cc(CC=C(C)C)c1O` [ARTEPILLIN], 23 µM.
On to `COc1cc(O)ccc1/C=C/C(=O)OCCc1cccc(O)c1`, for which the IC50 worked out at 7.3 µM.
In the case of `O=C(/C=C/c1ccc(O)c(O)c1)O[C@@H]1C[C@](O)(C(=O)O)C[C@@H](OC(=O)/C=C/c2ccc(O)c(O)c2)[C@H]1O` (relative stereo), the IC50 came out at 0.088 µM.
As for `COc1cc(O)ccc1/C=C/C(=O)OCCc1ccccc1`, the IC50 is 7.2 µM.
Same read-out and setting: the result for `COc1cc(O)ccc1/C=C/C(=O)OCCCc1ccccc1O` reads 6.9 µM.

Another assay has as its target Aldo-keto reductase family 1 member B10 (Homo sapiens, UniProt O60218). Put plainly: Inhibition of human recombinant N-terminus His6-tagged AKR1B10 expressed in Escherichia coli BL21 DE3 assessed as pyridine-3-aldehyde reduction by spectrometric analysis. The gist of the method: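 Purified recombinant 6-His AKR1B10 was assayed at 25 °C in 0.1 M potassium phosphate, pH 7.4, with 0.1 mM NADPH and 0.2 mM pyridine-3-aldehyde. Reductase rate was followed as NADPH absorbance change at 340 nm. IC50 is the mean of at least three determinations.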
For the compound `O=C(O)/C=C/c1ccc(O)cc1` [COUMARIC ACID], the IC50 worked out at 63 µM.
Still for that read-out and setting: the figure for `O=C(/C=C/c1ccc(O)c(O)c1)O[C@@H]1[C@H](O)C[C@@](O)(C(=O)O)C[C@H]1OC(=O)/C=C/c1ccc(O)c(O)c1` (relative stereo) is 0.24 µM; for `CC(C)=CCc1cc(/C=C/C(=O)O)ccc1O` [DRUPANIN] it is 49 µM.
`O=C(/C=C/c1ccc(O)c(O)c1)O[C@@H]1C[C@](O)(C(=O)O)C[C@@H](O)[C@H]1O` (relative stereo) [CHLOROGENIC ACID]: the IC50 came to 7.9 µM.
On the same count and under the same terms, the figure for `O=C(O)/C=C/c1ccc(O)c(O)c1` [CAFFEIC ACID] is 90 µM.
Still for that read-out and setting: the figure for `O=C(/C=C/c1ccc(O)cc1)OCCc1ccccc1` is 0.069 µM.
On the same count and under the same terms, the figure for `O=C(/C=C/c1ccccc1)OCCc1ccccc1` [PHENETHYL CINNAMATE] is 18 µM; for `CC(C)=CCc1cc(/C=C/C(=O)O)cc(CC=C(C)C)c1O` [ARTEPILLIN] it is 53 µM.
For `COc1cc(O)ccc1/C=C/C(=O)OCCc1cccc(O)c1`, the IC50 was determined as 0.013 µM.
Consider `O=C(/C=C/c1ccc(O)c(O)c1)O[C@@H]1C[C@](O)(C(=O)O)C[C@@H](OC(=O)/C=C/c2ccc(O)c(O)c2)[C@H]1O` (relative stereo), for which the IC50 worked out at 0.13 µM.
For `COc1cc(O)ccc1/C=C/C(=O)OCCc1ccccc1`, the concentration for half-maximal inhibition (IC50) amounted to 0.013 µM.
On the same count and under the same terms, the figure for `COc1cc(O)ccc1/C=C/C(=O)OCCCc1ccccc1O` is 0.009 µM.
